The results in this text go back to ChEMBL document CHEMBL1133353, “Structural analogues of some highly active non-competitive AMPA antagonists” (Bioorg Med Chem Lett, 2000).

Assay [1] relates to Mus musculus. Kind of assay: No behavioral change was observed after the peroral administration of compound in mice. The class given is functional.
Assay [2] concerns Mus musculus. Kind of assay: Anticonvulsant activity of compound, administered perorally in mice was evaluated using maximal electroshock seizure model. The class given is functional. The conditions noted are these: po. The method, boiled down:
(§1)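 Mice were dosed orally 60 min before maximal electroshock, using 10 mice per dose at 3–4 doses. ED50 was calculated by the Litchfield–Wilcoxon method.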
In general terms: In the maximal electroshock model the usual endpoint is tonic extension of the hind limbs.

The test system of assay [3] is Mus musculus. Kind of assay: Muscle relaxant activity of compound, administered intraperitoneally in mice was evaluated using inclined screen test. The conditions noted are these: ip. In kind it is functional. The method in brief: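 Inclined screen test for muscle relaxation in mice, with compound given ip 30 min before testing; 10 mice per dose at 3–4 doses. ED50 was derived by the Litchfield–Wilcoxon method.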

The subject of assay [4] is Mus musculus. Kind of assay: No behavioral change was observed after the intraperitoneal administration of compound in mice. The class given is functional.
The species entered for assay [5] is Gallus gallus. Kind of assay: Compound was examined in vitro for inhibition of AMPA (5 uM) evoked spreading depression in isolated retina prepared from young chicken. In kind it is functional. The method, boiled down: (§2)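 Each compound was first screened at 20 µM in 6 retina preparations. Below 40% inhibition was recorded as IC50 >20 µM, and 40–60% as ~20 µM. Above 60%, IC50 was determined from 3–5 concentrations with 6 retinas per concentration.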

The subject of assay [6] is Mus musculus. Kind of assay: Anticonvulsant activity of compound, administered perorally in mice was evaluated using maximal electroshock seizure model; values ranges from (40.5-54.7). In kind it is functional. The following applies: po. The method, boiled down:
as §1

Assay [7] concerns Mus musculus. Kind of assay: Increase of spontaneous motor activity, ataxy, stereotypia, licking, muscle rigidity was observed after the intraperitoneal administration of compound in mice. In kind it is functional.
For assay [8], the system named is Mus musculus. Kind of assay: Increase of spontaneous motor activity, ataxy, stereotypia, licking, muscle rigidity was observed after the peroral administration of compound in mice. The class given is functional.
The test system of assay [9] is Mus musculus. Kind of assay: Anticonvulsant activity of compound, administered perorally in mice was evaluated using maximal metrazole seizure model. In kind it is functional. The conditions noted are these: po. The method in brief: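 Oral dosing in mice 60 min before 130 mg/kg metrazole ip, with lethality as the endpoint; 10 mice per dose at 3–4 doses. ED50 was obtained by the Litchfield–Wilcoxon method.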

For assay [10], the species on record is Rattus norvegicus. Kind of assay: (§3) Compound was tested for inhibition of whole cell current induced […]. In kind it is functional. The method in brief:
(§4)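 Patch-clamp whole-cell currents evoked by 5 µM AMPA; inhibition reported as IC50 or as percent inhibition at 5 µM compound.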

The test system of assay [11] is Mus musculus. Kind of assay: Loss of righting reflex was observed after the peroral administration of compound in mice. In kind it is functional.
For assay [12], the species on record is Gallus gallus. Kind of assay: Compound was examined in vitro for inhibition of kainate (5 uM) evoked spreading depression in isolated retina prepared from young chicken. In kind it is functional. The method in brief: as §2
Assay [13] has as its system Mus musculus. Kind of assay: Loss of righting reflex was observed after the intraperitoneal administration of compound in mice. The class given is functional.
The test system of assay [14] is Mus musculus. Kind of assay: Decrease of spontaneous motor activity, ataxy, mild muscle relaxation was observed after the intraperitoneal administration of compound in mice. The class given is functional.
Assay [15] concerns Mus musculus. Kind of assay: Decrease of spontaneous motor activity, ataxy, mild muscle relaxation was observed after the peroral administration of compound in mice. The class given is functional.
Assay [16] has as its system Mus musculus. Kind of assay: Adynamia was observed after the intraperitoneal administration of compound in mice. In kind it is functional.
The subject of assay [17] is Mus musculus. Kind of assay: Adynamia was observed after the peroral administration of compound in mice. In kind it is functional.
The species entered for assay [18] is Rattus norvegicus. The assay is described as §3. The class given is functional, cell-based. The method in brief: as §4

`CCCCC(=O)N1CC(C)c2cc3c(cc2C(c2ccc(N)cc2)=N1)OCO3` (stereo not drawn): the Dose came out at 200 mg/kg in [1] and 100 mg/kg in assay [4]. In addition, the 50% effective dose (ED50) in assay [2] was > 100 mg/kg; in assay [3], > 200 mg/kg. Besides, the IC50 in assay [5] was > 20 µM.

With `CC1CNN=C(c2ccc(N)cc2)c2cc3c(cc21)OCO3` (stereo not drawn), the ED50 in assay [6] turned out to be 47.1 mg/kg; in [3], 100 mg/kg. The Dose in [7] came out at 100 mg/kg; in assay [8] it was 200 mg/kg.

Consider `CNC(=O)N1CC(C)c2cc3c(cc2C(c2ccc(N)cc2)=N1)OCO3` (stereo not drawn), for which the values for the ED50 in [9], in [2] and in [3] were 67.6 mg/kg, 48.8 mg/kg and 55.9 mg/kg, respectively. In assay [10], this compound came in with an Inhibition of 52.7%. Also, the Dose in assay [11] was determined as 200 mg/kg; in assay [13] it was 100 mg/kg. In addition, the IC50 in [12] was 20 µM; in assay [5] it was 15.6 µM.

On to `CC1CN(C(=O)C2CC2)N=C(c2ccc(N)cc2)c2cc3c(cc21)OCO3` (stereo not drawn), for which the Dose in assay [1] was determined as 200 mg/kg; in assay [4] it was 100 mg/kg. The ED50 is > 100 mg/kg in assay [2] and > 200 mg/kg in assay [3]. For the same compound, in [5], the IC50 is > 20 µM.

As to `CC1CN(c2ccccn2)N=C(c2ccc(N)cc2)c2cc3c(cc21)OCO3` (stereo not drawn), the ED50 in [2] is > 100 mg/kg; in [3] it was > 200 mg/kg. In addition, the values for the Dose in assay [14] and in assay [15] were 100 mg/kg and 200 mg/kg, respectively. For the same compound, the IC50 in assay [5] was > 20 µM.

As for `CC(=O)N1CC(C)c2cc3c(cc2C(c2ccc(N)cc2)=N1)OCO3` (stereo not drawn), the figures for the 50% effective dose (ED50) in [9], in [2] and in assay [3] were 135 mg/kg, 69.3 mg/kg and 95.3 mg/kg, respectively. The Dose was 100 mg/kg in assay [16] and 200 mg/kg in assay [17]. The compound further registered an Inhibition in assay [10] of 54%. In addition, the IC50 is 3.4 µM in [12] and 20 µM in assay [5].

For `CC1=NN=C(c2ccc(N)cc2)c2cc3c(cc2C1)OCO3` [GYKI-52466], the values for the ED50 in assay [9] and in assay [2] were 120 mg/kg and 37.4 mg/kg, respectively. In addition, the figures for the IC50 in assay [18], in [12] and in assay [5] were 9.9 µM, 9.5 µM and 6.3 µM, respectively. In addition, the Dose in assay [11] stood at 200 mg/kg; in assay [13], 100 mg/kg.

Regarding `CC(=O)N1N=C(c2ccc(N)cc2)c2cc3c(cc2C[C@H]1C)OCO3` [TALAMPANEL], the IC50 in assay [18] came to 2.5 µM; in assay [12] it was 2.6 µM; in [5], 1.7 µM. In addition, the ED50 in [2] turned out to be 8.6 mg/kg. For the same compound, the results for the Dose in [11] and in assay [13] were 200 mg/kg and 100 mg/kg, respectively.

In general, ED50 refers to the dose at which the effect has come halfway, by size or by number of responders. One may read the IC50 as the point on the concentration scale where inhibition reaches its midpoint. Low readings indicate higher potency, high ones lower potency. For orientation: Inhibition means the relative decrease from the control value, in per cent. Read a low Inhibition as a response near the control.
